Results on two compounds are retold here after ChEMBL document CHEMBL5055628, “Anticancer properties of indole derivatives as IsoCombretastatin A-4 analogues” (Eur J Med Chem, 2021).

In one series the test system is HCT-116. Kind of series: Cytotoxicity against human HCT-116 cells assessed as inhibition of cell growth measured after 72 hrs by CellTiter-Glo reagent based luminescence assay. It counts as functional. The conditions noted are these: HCT-116, 72 h. An outline of the steps:
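Cells (HCT-116 in McCoy's 5A; U87-MG in DMEM 4.5 g/L glucose; all with 10% serum, 1% glutamine, 37 °C, 5% CO2) seeded at 3 × 10³/well, treated after 24 h with 10 final concentrations by serial dilution; vehicle controls. After 72 h, CellTiter-Glo luminescence; IC50 from four- or five-parameter logistic fit, triplicate, mean of three experiments.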

Series [1] is described as follows: Drug metabolism in rat liver microsomes assessed as hydroxylated metabolite formation measured after 96 hrs by ESI-HRMS assay. In kind it is ADME, Microsome. An outline of the steps: (§1)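 Compound at 100 μM final incubated at 37 °C with rat or human liver microsomes (1 mg/mL protein, 10 mM buffer pH 7.4) plus NADPH-generating system (0.6 mM NADPNa4, 6.4 mM glucose-6-phosphate, 2 U/mL G6PDH). After 96 h, ethyl acetate extraction and HPLC-MS/MS (positive ESI, m/z 150–450, collision-induced dissociation) to identify metabolites.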
In general terms: Liver microsomes are vesicles of endoplasmic reticulum, rich in cytochrome P450 enzymes.

A short description of series [2]: Drug metabolism in rat liver microsomes assessed as O-demethylated metabolite formation measured after 96 hrs by ESI-HRMS assay. It counts as ADME, Microsome. In outline: (§2)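 Rat or human liver microsomes at 1 mg/mL final protein in 10 mM buffer, pH 7.4, prewarmed to 37 °C with an NADPH-generating system (0.6 mM NADP, 6.4 mM glucose-6-phosphate, 2 U/mL G6P dehydrogenase). Substrate 100 μM final; shaken at 37 °C. Triplicate aliquots taken at 0–96 h (up to 144 h), ethyl acetate quench with internal standard, then HPLC-MS/MS (positive ESI, m/z 150–450, CID).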

Series [3] is described as follows: Drug metabolism in human liver microsomes assessed as hydroxylated metabolite formation measured after 96 hrs by ESI-HRMS assay. It counts as ADME, Microsome. An outline of the steps:
as §1

Series [4] can be described thus: Drug metabolism in human liver microsomes assessed as O-demethylated metabolite formation measured after 96 hrs by ESI-HRMS assay. It counts as ADME, Microsome. In outline:
as §2

Series [5] is described as follows: Metabolic stability in rat liver microsomes assessed as half life measured after 96 hrs by HPLC-MS/MS analysis. In kind it is ADME, Microsome. In outline:
(§3)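 Compound (100 μM final) incubated at 37 °C with rat or human liver microsomes (1 mg/mL protein, pH 7.4) and NADPH-generating system; triplicate aliquots at 0–144 h quenched with isoCA-4 internal standard and ethyl acetate, quantified by HPLC-MS/MS against calibration curves.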

Series [6] is described as follows: Metabolic stability in human liver microsomes assessed as half life measured after 96 hrs by HPLC-MS/MS analysis. It counts as ADME, Microsome. In outline:
as §3

A short description of series [7]: Inhibition of porcine brain tubulin polymerization incubated for 30 mins followed by cooling on ice for 10 mins and measured by UV spectrometer assay. In kind it is tissue-based, Sus scrofa. In outline: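 Porcine brain tubulin (Shelanski isolation) in 0.1 M MES, 1.5 mM GTP, 1 mM EGTA, 1 mM β-ME, 1 mM MgCl2, pH 6.7, diluted to 1.5 mg/mL; ligand or DMSO 30 min at 20 °C, 10 min on ice. Assembly by 450 nm turbidity on 4→37 °C shift, plateau minus baseline vs no-ligand control (100%); IC50 from mono-exponential fit of ligand:tubulin ratio, three independent experiments.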

A further series has as its system A549. Kind of series: Cytotoxicity against human A549 cells assessed as inhibition of cell growth measured after 72 hrs by CellTiter-Glo reagent based luminescence assay. It counts as functional. Particulars: A549, 72 h. In outline:
(§4)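 Cells seeded at 3 × 10³/well and grown 24 h. A549, MDA-MB231, K562 and K562R (doxorubicin-resistant) were in RPMI 1640; MiaPaCa2 and HT29 in DMEM (4.5 g/L glucose); all media had 10% FCS and 1% glutamine, at 37 °C and 5% CO₂. Cells got 10 final concentrations by serial dilution, with vehicle controls, for 72 h. CellTiter-Glo luminescence was read after 15 min. Triplicate runs; IC50 from four- or five-parameter logistic fits.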
A general note: In ATP-based viability assays light output follows the ATP content of the culture.

A further series relates to MDA-MB-231. Kind of series: Cytotoxicity against human MDA-MB-231 cells assessed as inhibition of cell growth measured after 72 hrs by CellTiter-Glo reagent based luminescence assay. It counts as functional. The conditions noted are these: MDA-MB-231, 72 h. In outline:
as §4

The subject of another series is MIA PaCa-2. Kind of series: Cytotoxicity against human MIA PaCa-2 cells assessed as inhibition of cell growth measured after 72 hrs by CellTiter-Glo reagent based luminescence assay. It counts as functional. The conditions noted are these: MIA PaCa-2, 72 h. An outline of the steps: as §4
The next series relates to HT-1080. Kind of series: Cytotoxicity against human HT-1080 cells assessed as inhibition of cell growth measured after 72 hrs by CellTiter-Glo reagent based luminescence assay. It counts as functional. Particulars: HT-1080, 72 h.
The test system of the next series is K562. Kind of series: Cytotoxicity against human K562 cells assessed as inhibition of cell growth measured after 72 hrs by CellTiter-Glo reagent based luminescence assay. In kind it is functional. Particulars: K562, 72 h. An outline of the steps:
as §4

A further series deals with K-562R. Kind of series: Cytotoxicity against human K-562R cells assessed as inhibition of cell growth measured after 72 hrs by CellTiter-Glo reagent based luminescence assay. In kind it is functional. An outline of the steps:
as §4

A further series concerns HT-29. Kind of series: Cytotoxicity against human HT-29 cells assessed as inhibition of cell growth measured after 72 hrs by CellTiter-Glo reagent based luminescence assay. It counts as functional. The conditions noted are these: HT-29, 72 h. In outline: as §4

As usually defined, the IC50 is the concentration needed to halve the response being measured. By half-life is commonly meant the time in which the quantity being followed falls by half. `C=C(c1cc(OC)c(OC)c(OC)c1)c1ccc2c(c1)cc(CO)n2CC`: the IC50 in the series with HCT-116 came to 0.52 nM; in series [7], 2900 nM. Moreover, the Drug metabolism entry in series [1], in series [2], in [3] and in series [4] was “Metabolite_Detected” throughout. Moreover, the half-life in series [5] was 70 h; in [6], 89 h.

Consider `C=C(c1ccc(OC)c(O)c1)c1cc(OC)c(OC)c(OC)c1`, for which the IC50 in the series on HCT-116 was found to be 0.64 nM; with A549, 52.7 nM; in the series on MDA-MB-231, 1.98 nM; in the series with MIA PaCa-2, 3.01 nM; in the series on HT-1080 it was 0.91 nM; in the series on K562, 4.26 nM. In addition, the IC50 in the series on K-562R is 5.13 nM; in the series with HT-29 it was more than 100 nM. The Drug metabolism entry in [1], in [2], in series [3] and in [4] was “Metabolite_Detected” throughout. In addition, the half-life is 18 h in [5] and 30 h in series [6].
